Values after ≈ are worked out from the molar mass of the structure shown.
Key:
[1] = system: Acinetobacter baumannii; assay: Growth inhibition of Acinetobacter baumannii ATCC 19606 after 48 hrs by resazurin dye based microdilution method; assay type: functional; conditions: ATCC 19606 = CIP 70.34 = JCM 6841, 48 h
Procedure, shortened: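 A. baumannii ATCC 19606 grown in tryptic soy broth, 37 °C with shaking, to mid-log (OD 0.5). Cultures treated with serial dilutions of inhibitor (DMSO stock 1 mg/100 μL), 48 h at 37 °C. Resazurin then added, 1 h at 37 °C with shaking. MIC is the lowest concentration staying blue; MBC is blue retained over 4 h, with CFU plating if needed (99.9% kill).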

[2] = system: Acinetobacter baumannii; assay: Growth inhibition of multidrug-resistant Acinetobacter baumannii ATCC BAA 18002 after 48 hrs by resazurin dye based broth microdilution method; assay type: functional; conditions: ATCC BAA 18002, 48 h
Procedure, shortened: (§1)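 Broth microdilution in tryptic soy broth. Mid-log cultures (OD600 0.5) treated with serial dilutions from a DMSO stock (1 mg per 100 μL) for 48 h at 37 °C. Resazurin (stock 0.02%) then added for 1 h at 37 °C. MIC is the lowest concentration staying blue; MBC is blue retained over 4 h (99.9% kill), with CFU plating when needed.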

[3] = system: Acinetobacter baumannii; assay: Synergistic bactericidal activity against Acinetobacter baumannii ATCC 19606 at 35:1 compound to doxycycline ratio after 48 hrs by resazurin dye based microdilution broth checkerboard method; assay type: functional; conditions: ATCC 19606 = CIP 70.34 = JCM 6841, 48 h, read-out: MBC99.9
Procedure, shortened: (§2)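 Checkerboard broth microdilution of drug pairs in tryptic soy broth on mid-log cultures (OD 0.5), 48 h at 37 °C. Growth read by resazurin (pink growth, blue no growth). MBC is blue retained over 4 h, CFU plating where needed. ΣFIC = C_A/MIC_A + C_B/MIC_B, taken at the growth/no-growth interface wells; ΣFIC <0.5 counts as synergy.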

[4] = system: Acinetobacter baumannii; assay: Synergistic bactericidal activity against multidrug-resistant Acinetobacter baumannii ATCC […] at 60:1 compound to doxycycline ratio […] by resazurin dye based microdilution broth checkerboard method; assay type: functional; conditions: read-out: MBC99.9
[5] = system: Klebsiella pneumoniae; assay: Synergistic antibacterial activity against Klebsiella pneumoniae ATCC 8047 at 60:1 compound to doxycycline ratio after 48 hrs by resazurin dye based microdilution broth checkerboard method; assay type: functional; conditions: ATCC 8047, 48 h; procedure, shortened: as §2
[6] = system: Klebsiella pneumoniae; assay: Synergistic bactericidal activity against Klebsiella pneumoniae ATCC 8047 at 60:1 compound to doxycycline ratio after 48 hrs by resazurin dye based microdilution broth checkerboard method; assay type: functional; conditions: ATCC 8047, 48 h, read-out: MBC99.9; procedure, shortened: as §2
[7] = system: Klebsiella pneumoniae; assay: Synergistic antibacterial activity against Klebsiella pneumoniae ATCC 8047 at 35:1 compound to doxycycline ratio after 48 hrs by resazurin dye based microdilution broth checkerboard method; assay type: functional; conditions: ATCC 8047, 48 h; procedure, shortened: as §2
[8] = system: Escherichia coli; assay: Growth inhibition of Escherichia coli ATCC 10798 after 48 hrs by resazurin dye based microdilution method; assay type: functional; conditions: ATCC 10798, 48 h; procedure, shortened: as §1
[9] = system: Pseudomonas aeruginosa; assay: Synergistic antibacterial activity against Pseudomonas aeruginosa ATCC 27853 at 60:1 compound to doxycycline ratio after 48 hrs by resazurin dye based microdilution broth checkerboard method; assay type: functional; conditions: ATCC 27853, 48 h; procedure, shortened: as §2
[10] = system: Pseudomonas aeruginosa; assay: Synergistic antibacterial activity against Pseudomonas aeruginosa ATCC 27853 at 35:1 compound to doxycycline ratio after 48 hrs by resazurin dye based microdilution broth checkerboard method; assay type: functional; conditions: ATCC 27853, 48 h
Procedure, shortened: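 Microdilution broth checkerboard of the compound combined with doxycycline, using the resazurin broth method (48 h, 37 °C, blue = no growth). ΣFIC = C_A/MIC_A + C_B/MIC_B, taken at the growth–no growth interface wells; ΣFIC below 0.5 is scored as synergy. MBC for the fixed-ratio combinations read as the 4 h resazurin endpoint.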

[11] = system: Pseudomonas aeruginosa; assay: Synergistic bactericidal activity against Pseudomonas aeruginosa ATCC 27853 at 35:1 compound to doxycycline ratio after 48 hrs by resazurin dye based microdilution broth checkerboard method; assay type: functional; conditions: ATCC 27853, 48 h, read-out: MBC99.9; procedure, shortened: as §2
[12] = system: Pseudomonas aeruginosa; assay: Synergistic bactericidal activity against Pseudomonas aeruginosa ATCC 27853 at 2:1 compound to doxycycline ratio after 48 hrs by resazurin dye based microdilution broth checkerboard method; assay type: functional; conditions: ATCC 27853, 48 h, read-out: MBC99.9; procedure, shortened: as §2
[13] = system: Pseudomonas aeruginosa; assay: Growth inhibition of Pseudomonas aeruginosa ATCC 27853 after 48 hrs by resazurin dye based microdilution method; assay type: functional; conditions: ATCC 27853, 48 h; procedure, shortened: as §1
[14] = system: Staphylococcus aureus; assay: Synergistic antibacterial activity against Staphylococcus aureus ATCC 25923 at 2:1 compound to doxycycline ratio after 48 hrs by resazurin dye based microdilution broth checkerboard method; assay type: functional; conditions: ATCC 25923, 48 h; procedure, shortened: as §2
[15] = system: Staphylococcus aureus; assay: Synergistic bactericidal activity against Staphylococcus aureus ATCC 25923 at 2:1 compound to doxycycline ratio after 48 hrs by resazurin dye based microdilution broth checkerboard method; assay type: functional; conditions: ATCC 25923, 48 h, read-out: MBC99.9; procedure, shortened: as §2
[16] = system: Acinetobacter baumannii; assay: Potentiation of doxycycline-induced antimicrobial activity against Acinetobacter baumannii ATCC 19606 at 0.2 ug/ml in presence of 0.025 ug/ml doxycycline by microdilution broth checkerboard method; assay type: functional, ATCC 19606 = CIP 70.34 = JCM 6841
Procedure, shortened: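 A. baumannii ATCC 19606 in a broth microdilution checkerboard with doxycycline, 96 concentration combinations. ΣFIC = C_A/MIC_A + C_B/MIC_B, taken for wells at the growth/no-growth interface; ΣFIC <0.5 counts as synergy.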

[17] = system: Vero; assay: Cytotoxicity against African green monkey Vero cells after 72 hrs by MTT assay; assay type: cell-based, Chlorocebus sabaeus; conditions: Chlorocebus sabaeus, Vero, 72 h; read-out: IC50
Procedure, shortened: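 Vero (ATCC CCL-81) cells in Eagle's MEM with 10% FBS and penicillin-streptomycin, in 96-well plates. Serial dilutions from 0.78 to 200 μg/mL. Tunicamycin, colistin or tobramycin as controls on each plate. Viability by MTT, giving IC50.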

[18] = Safety index, ratio of compound IC50 to valnemulin IC50 for African green monkey Vero cells; assay type: ADME, cell-based; conditions: chlorocebus sabaeus, read-out: Ratio IC50
[19] = Protein binding in rat plasma at 500 to 5000 ng/ml after 4 hrs by LC/MS analysis; assay type: ADME, cell-free
Procedure, shortened: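 Equilibrium dialysis (MWCO 6000–8000) of Sprague-Dawley rat plasma (lithium heparin) spiked at 500 and 5000 ng/mL, in duplicate, against isotonic phosphate buffer pH 7.4. 4 h at 37 °C, about 100 rpm. Methanol with internal standard, LC-MS. Free fraction = buffer/plasma concentration; reported as % bound. Verapamil as reference.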

[20] = system: Acinetobacter baumannii; assay: Synergistic antibacterial activity against Acinetobacter baumannii ATCC 19606 infected in C57BL/6 mouse assessed as survival rate at compound to doxycycline ratio of 35:1 at 20 mg/kg, ip administered as single dose measured for 5 days (reference value: <20%); assay type: functional; conditions: ATCC 19606 = CIP 70.34 = JCM 6841, ip, 120 h
Procedure, shortened: (§3)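 C57BL/6 mice (n = 5 per group; 4 untreated controls) infected intraperitoneally with A. baumannii ATCC19606 grown at 37 °C and collected by centrifugation, at a dose giving 75% death. Single intraperitoneal dose (2 to 60 mg/kg) given 1 h after infection. Mice monitored for 5 days, with death as the end point; survival rate recorded.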

[21] = system: Acinetobacter baumannii; assay: Synergistic antibacterial activity against Acinetobacter baumannii ATCC 19606 infected in C57BL/6 mouse assessed as increase in survival rate at compound to doxycycline ratio of 35:1 administered ip as single dose measured for 5 days; assay type: functional; conditions: ATCC 19606 = CIP 70.34 = JCM 6841, ip, 120 h; procedure, shortened: as §3
[22] = Efflux ratio of apparent permeability in human Caco2 cells; assay type: ADME, cell-based; conditions: Caco-2

## C=C[C@]1(C)C[C@@H](OC(=O)CSC(C)(C)CNC(=O)[C@H](N)C(C)C)[C@]2(C)[C@H](C)CC[C@]3(CC[C@@H](O)[C@H]32)[C@@H](C)[C@@H]1O
[1]
  MIC: 1.75 µg/mL (≈ 3.09 µM)
[2]
  MIC: 6.25 µg/mL (≈ 11 µM)
[3]
  MBC: 2 µg/mL
[4]
  MBC: 6.25 µg/mL
[5]
  MIC: 1.56 µg/mL
[6]
  MBC: 3.25 µg/mL
[7]
  MIC: 0.78 µg/mL
[8]
  MIC: 3.13 µg/mL (≈ 5.52 µM)
[9]
  MIC: 12.5 µg/mL
[10]
  MIC: 12.5 µg/mL
[11]
  MBC: 25 µg/mL
[12]
  MBC: 12.5 µg/mL
[13]
  MIC: > 25 µg/mL
[14]
  MIC: 12.5 µg/mL
[15]
  MBC: 25 µg/mL
[16]
  fractional inhibitory concentration index (FICI): 0.16
[17]
  IC50: 45.3 µg/mL (≈ 79.9 µM)
[18]
  selectivity ratio: 2.85
[19]
  PPB: 76.9%
[20]
  survival at 20 mg/kg: 100%
[21]
  ED50: < 2 mg/kg
[22]
  efflux ratio: 5
